Source: ChEMBL document CHEMBL1140981, “Substrate optimization for monitoring cathepsin C activity in live cells” (Bioorg Med Chem, 2009)
The source made the active and inactive calls. The calls are words filed in the database; no cut-off is given here.

Tests used:
Dipeptidyl peptidase 1 [1] = biological target: T1, Dipeptidyl peptidase 1 (Homo sapiens, UniProt P53634); assay: Blockade of conjugation of cathepsin C in human B721 cells to I125-labeled (S)-2-amino-N-((S)-1-(4-hydroxy-3-iodophenylsulfonyl)-5-phenylpent-1-en-3-yl)pentanamide pretreated for 30 mins before addition of I125-labeled (S)-2-amino-N-((S)-1-(4-hydroxy-3-iodophenylsulfonyl)-5-phenylpent-1-en-3-yl)pentanamide by SDS-PAGE; type: cell-based
T1 sequence (P53634 25-134 limits assumed): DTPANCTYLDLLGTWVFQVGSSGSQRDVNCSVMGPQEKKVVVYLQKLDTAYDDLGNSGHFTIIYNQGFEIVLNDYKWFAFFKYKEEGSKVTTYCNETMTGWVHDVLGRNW
T1 sequence (P53634 231-394 limits assumed): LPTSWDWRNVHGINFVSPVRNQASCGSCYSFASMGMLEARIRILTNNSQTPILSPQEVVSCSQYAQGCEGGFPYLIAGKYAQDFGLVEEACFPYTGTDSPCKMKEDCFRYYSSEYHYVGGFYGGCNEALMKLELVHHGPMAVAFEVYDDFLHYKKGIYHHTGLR
T1 sequence (P53634 395-463 limits assumed): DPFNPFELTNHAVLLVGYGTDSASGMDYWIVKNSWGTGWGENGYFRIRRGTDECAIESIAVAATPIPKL
Outline: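 B721 cells at 1 × 10⁶ cells/mL were preincubated with compound or DMSO (final 50, 10, 1, 0.1, 0 μM) for 30 min at 37 °C, 5% CO2. ¹²⁵I-labeled probe was then added at 2 nM for another 30 min at 37 °C. Cells were pelleted, lysed and boiled. Labeled cathepsin C was resolved by SDS–PAGE and quantified by phosphorimaging.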

Pro-cathepsin H = biological target: T2, Pro-cathepsin H (Homo sapiens, UniProt P09668); assay: Inhibition of human recombinant cathepsin H by fluorescence assay
T2 sequence (P09668 whole entry): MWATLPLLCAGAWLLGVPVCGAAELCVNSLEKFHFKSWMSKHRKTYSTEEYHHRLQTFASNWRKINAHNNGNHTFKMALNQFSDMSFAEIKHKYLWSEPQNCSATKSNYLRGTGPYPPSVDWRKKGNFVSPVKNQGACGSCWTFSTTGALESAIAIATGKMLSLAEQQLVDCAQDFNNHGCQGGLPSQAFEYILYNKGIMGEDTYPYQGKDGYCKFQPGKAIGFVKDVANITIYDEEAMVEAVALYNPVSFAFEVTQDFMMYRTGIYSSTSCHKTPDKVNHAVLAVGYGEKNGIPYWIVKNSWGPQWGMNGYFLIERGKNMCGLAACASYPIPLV
Outline: (§1)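 Recombinant human enzyme was preincubated with inhibitor for 20 min. Substrate was then added: H-Arg-AMC for cathepsin H, H₂N-Gly-Phe-AMC for cathepsin C. Buffer was 100 mM NaOAc, 1 mM EDTA, 0.01% Brij-35, 5 mM DTT, pH 5.5, 37 °C. AMC release was read by fluorescence, ex 380/em 450 nm. Progress curves were fitted to the Morrison equation, and apparent values were converted to Ki assuming competitive inhibition.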

Dipeptidyl peptidase 1 [2] = biological target: T1, Dipeptidyl peptidase 1; assay: Inhibition of human recombinant cathepsin C by fluorescence assay; outline: as §1
Cathepsin K = biological target: T3, Cathepsin K (Homo sapiens, UniProt P43235); assay: Inhibition of human recombinant cathepsin K by fluorescence assay
T3 sequence (P43235 whole entry): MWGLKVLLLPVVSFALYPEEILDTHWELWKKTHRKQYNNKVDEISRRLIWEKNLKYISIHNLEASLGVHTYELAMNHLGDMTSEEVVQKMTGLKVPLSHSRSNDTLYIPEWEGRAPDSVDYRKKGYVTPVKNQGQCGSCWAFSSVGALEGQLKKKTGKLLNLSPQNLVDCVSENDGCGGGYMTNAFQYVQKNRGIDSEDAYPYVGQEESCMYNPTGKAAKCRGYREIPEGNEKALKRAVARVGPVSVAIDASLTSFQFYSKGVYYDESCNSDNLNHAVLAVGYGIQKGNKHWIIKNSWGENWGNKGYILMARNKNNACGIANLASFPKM

Cathepsin S = Cathepsin S (Homo sapiens, UniProt P25774); assay: Inhibition of human recombinant cathepsin S by fluorescence assay
Chain of Cathepsin S (P25774 whole entry): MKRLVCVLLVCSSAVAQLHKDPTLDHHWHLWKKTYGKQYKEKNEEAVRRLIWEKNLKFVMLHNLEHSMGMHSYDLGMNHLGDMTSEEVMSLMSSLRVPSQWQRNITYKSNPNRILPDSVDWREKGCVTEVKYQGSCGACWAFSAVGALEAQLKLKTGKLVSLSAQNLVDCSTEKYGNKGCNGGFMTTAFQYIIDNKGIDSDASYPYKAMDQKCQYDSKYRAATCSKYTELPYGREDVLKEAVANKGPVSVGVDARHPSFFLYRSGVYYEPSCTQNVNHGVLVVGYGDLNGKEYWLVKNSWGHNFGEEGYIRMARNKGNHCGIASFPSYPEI

Dipeptidyl peptidase 1 [3] = biological target: T1, Dipeptidyl peptidase 1; assay: Inhibition of cathepsin C in human B721 cells by FACS assay; type: cell-based
Outline: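 B721 EBV-immortalized B cells were washed and resuspended in serum-free, phenol red-free RPMI 1640 at 1 × 10⁶ cells/mL. Cells were pretreated with compound or DMSO (final 10, 3.3, 1.1, 0.37, 0.12, 0 μM) for 30 min at 37 °C, 5% CO2. (H₂N-Abu-Hph)₂-rhodamine (final 2 μM) and propidium iodide (4 μg/mL) were added. Flow cytometry read ex 488/em 530 nm at three time points 15 min apart.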

Cathepsin B = Cathepsin B (Homo sapiens, UniProt P07858); assay: Inhibition of human recombinant cathepsin B by fluorescence assay
Dipeptidyl peptidase 1 [4] = biological target: T1, Dipeptidyl peptidase 1; assay: Binding affinity to cathepsin C in human B721 cells assessed as cellular compound turnover in presence of (S)-2-Amino-pentanoic acid ((S)-3-methanesulfonyl-1-phenethyl-allyl)-amide; type: cell-based
[5] = biological target: Procathepsin L (Homo sapiens) (UniProt P07711); assay: Inhibition of human recombinant cathepsin L by fluorescence assay
Chain of Procathepsin L (Homo sapiens) (P07711 114-333 limits assumed): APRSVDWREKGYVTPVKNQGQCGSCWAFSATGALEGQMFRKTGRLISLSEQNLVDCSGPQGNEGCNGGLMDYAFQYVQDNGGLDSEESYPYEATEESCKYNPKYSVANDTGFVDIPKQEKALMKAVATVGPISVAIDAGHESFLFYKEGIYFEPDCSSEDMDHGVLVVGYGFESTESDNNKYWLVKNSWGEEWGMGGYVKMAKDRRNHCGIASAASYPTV

Homo sapiens [6] = organism: Homo sapiens; assay: Selectivity for human recombinant cathepsin C over human recombinant cathepsin S
Homo sapiens [7] = organism: Homo sapiens; assay: Selectivity for human recombinant cathepsin C over human recombinant cathepsin B
Homo sapiens [8] = organism: Homo sapiens; assay: Selectivity for human recombinant cathepsin C over human recombinant cathepsin H
Homo sapiens [9] = organism: Homo sapiens; assay: Selectivity for human recombinant cathepsin C over human recombinant cathepsin K
Homo sapiens [10] = organism: Homo sapiens; assay: Selectivity for human recombinant cathepsin C over human recombinant cathepsin L

IC50 (Dipeptidyl peptidase 1 [1]) [nM] | Ki (Pro-cathepsin H) [nM] | INH (Dipeptidyl peptidase 1 [2]) [nM] | Ki (Cathepsin K) [nM] | Ki (Cathepsin S) [nM] | IC50 (Dipeptidyl peptidase 1 [3]) [nM] | Ki (Cathepsin B) [nM] | Activity (Dipeptidyl peptidase 1 [4]) | INH [5] [nM] | Activity (Homo sapiens [6]) | Activity (Homo sapiens [7]) | Activity (Homo sapiens [8]) | Activity (Homo sapiens [9]) | Activity (Homo sapiens [10]) | SMILES
10000 | 3700 | 1.5 | 18000 | > 100000 | 6100 | > 100000 | – | – | – | – | – | – | – | CC[C@H](N)C(=O)N[C@H](C#N)Cc1ccc(-c2ccccc2)cc1
4000 | 1400 | 1800 | 1.2 | < 0.1 | 2600 | 64 | – | – | – | – | – | – | – | CC(C)C[C@H](NC(=O)N1CCOCC1)C(=O)N[C@H](/C=C/S(=O)(=O)c1ccccc1)CCc1ccccc1
– | – | – | – | – | – | – | inactive | – | – | – | – | – | – | CC[C@H](N)C(=O)N[C@@H](CCc1ccccc1)C(=O)Nc1ccc2c(c1)Oc1cc(NC(=O)[C@H](CCc3ccccc3)NC(=O)[C@@H](N)CC)ccc1C21OC(=O)c2ccccc21
100 | 137 | 0.2 | 120 | 5.5 | 70 | 1100 | – | 20 | 75 | 75 | 75 | 75 | 75 | CCC[C@H](N)C(=O)N[C@H](/C=C/S(=O)(=O)c1ccccc1)CCc1ccccc1
– | – | – | – | – | – | – | inactive | – | – | – | – | – | – | CCC[C@H](N)C(=O)N[C@@H](CCc1ccccc1)C(=O)Nc1ccc2c(c1)Oc1cc(NC(=O)[C@H](CCc3ccccc3)NC(=O)[C@@H](N)CCC)ccc1C21OC(=O)c2ccccc21
– | – | – | – | – | – | – | inactive | – | – | – | – | – | – | O=C1OC2(c3ccc(NC(=O)[C@H](CCc4ccccc4)NC(=O)[C@@H]4CCCN4)cc3Oc3cc(NC(=O)[C@H](CCc4ccccc4)NC(=O)[C@@H]4CCCN4)ccc32)c2ccccc21
